Laboratory results as given in ChEMBL document CHEMBL4680118, “Cerpegin-derived furo[3,4-c]pyridine-3,4(1H,5H)-diones enhance cellular response to interferons by de novo pyrimidine biosynthesis inhibition” (Eur J Med Chem, 2020).
Calls of active or inactive are those of the source. The calls are words filed in the database; no cut-off is given here.

Assays:
[1] = biological target: T1, Dihydroorotate dehydrogenase (quinone), mitochondrial (Homo sapiens, UniProt Q02127); assay: Inhibition of DHODH in human HEK293 cells assessed as effect on intracellular purine level measured after 24 hrs by HPLC coupled spectrophotometry; assay type: cell-based
Outline: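 HEK-293 cells plated at 1×10^6 per well, treated 24 h later with compound (80 µM final) or DMSO for 24 h. Pellets deproteinized with 6% perchloric acid, neutralized with Na2CO3, analysed by C18 HPLC at 45°C with ion-pair phosphate/MeOH gradient, detected at 254 nm against reference nucleoside calibration curves. Normalized to viable cell number and DMSO controls.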

[2] = biological target: T1, Dihydroorotate dehydrogenase (quinone), mitochondrial; assay: Inhibition of DHODH in human HEK293 cells transfected with ISRE-luciferase reporter gene assessed as increase in 250 IU/ml IFN-alpha stimulated PML mRNA expression at 80 uM measured after 16 hrs by RT-qPCR analysis relative to control; assay type: cell-based
Outline: (§1)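 ISRE-Luc HEK cells co-treated with increasing IFN-α concentrations and DMSO or compound (80 µM) for 16 h. Total RNA extracted from 2×10^5 cells with DNase step; qPCR 35 cycles. CT values normalized to RPL13A and unstimulated controls (2^-ΔΔCT), expressed as fold change versus DMSO alone. Three independent experiments; two-way ANOVA with Bonferroni.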

[3] = biological target: T1, Dihydroorotate dehydrogenase (quinone), mitochondrial; assay: Inhibition of DHODH in human HEK293 cells transfected with ISRE-luciferase reporter gene assessed as increase in 30 IU/ml IFN-alpha stimulated IFIT3 mRNA expression at 80 uM measured after 16 hrs by RT-qPCR analysis relative to control; assay type: cell-based; outline: as §1
[4] = biological target: T1, Dihydroorotate dehydrogenase (quinone), mitochondrial; assay: Inhibition of DHODH in human HEK293 cells transfected with ISRE-luciferase reporter gene assessed as increase in 30 IU/ml IFN-alpha stimulated DDX58 mRNA expression at 80 uM measured after 16 hrs by RT-qPCR analysis relative to control; assay type: cell-based; outline: as §1
[5] = biological target: T1, Dihydroorotate dehydrogenase (quinone), mitochondrial; assay: Inhibition of DHODH in human HEK293 cells transfected with ISRE-luciferase reporter gene assessed as increase in 60 IU/ml IFN-alpha stimulated IFIT2 mRNA expression at 80 uM measured after 16 hrs by RT-qPCR analysis relative to control; assay type: cell-based; outline: as §1
[6] = biological target: T1, Dihydroorotate dehydrogenase (quinone), mitochondrial; assay: Inhibition of DHODH in human HEK293 cells assessed as increase in 250 IU/ml IFN-alpha stimulated ISG15 mRNA expression at 80 uM measured after 16 hrs by RT-qPCR analysis relative to control; assay type: cell-based; outline: as §1
[7] = biological target: T1, Dihydroorotate dehydrogenase (quinone), mitochondrial; assay: Inhibition of DHODH in human HEK-293 cells transfected with ISRE-luciferase reporter gene assessed as increase in 150 IU/ml IFN-alpha mediated cellular response at 80 uM in presence of PF477736 CHK1 inhibitor measured after 24 hrs by luciferase reporter gene assay; assay type: cell-based; settings: HEK293
Outline: (§2)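 ISRE-Luc HEK-293 cells given IFN-α (150 IU/ml) alone or with test compound (80 µM), with or without the MRE11 inhibitor mirin, ATR inhibitor AZD6738, CHK1 inhibitor PF477736 or P300/CBP inhibitor C636. Firefly luciferase read 24 h later, normalized to IFN-α alone. Means ± SD of at least three independent experiments.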

[8] = biological target: T1, Dihydroorotate dehydrogenase (quinone), mitochondrial; assay: Inhibition of DHODH in human HEK293 cells transfected with ISRE-luciferase reporter gene assessed as increase in 30 IU/ml IFN-alpha stimulated ISG15 mRNA expression at 80 uM measured after 16 hrs by RT-qPCR analysis relative to control; assay type: cell-based; outline: as §1
[9] = biological target: T1, Dihydroorotate dehydrogenase (quinone), mitochondrial; assay: Inhibition of DHODH in HEK293 cells assessed as reduction in number of viable cells at 6 to 193 uM measured upto 72 hrs by Celltiter-Glo assay; assay type: cell-based; settings: dose 6-193 µM, time hrs <=72
Outline: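 HEK-293 ISRE-Luc cells in DMEM with 10% FCS at 37°C, 5% CO2, treated with compound or DMSO; viable cells quantified by ATP content (CellTiter-Glo luminescence) after 24, 48 and 72 h. Expressed as percent of untreated cells at t = 0 h; means ± SD of two independent experiments.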

[10] = biological target: T1, Dihydroorotate dehydrogenase (quinone), mitochondrial; assay: Inhibition of DHODH in human HEK293 cells transfected with ISRE-luciferase reporter gene assessed as increase in 30 IU/ml IFN-alpha stimulated […] mRNA expression at 80 uM measured after 16 hrs by RT-qPCR analysis relative to control; assay type: cell-based; outline: as §1
[11] = biological target: T1, Dihydroorotate dehydrogenase (quinone), mitochondrial; assay: Inhibition of DHODH in human HEK293 cells assessed as increase in 250 IU/ml IFN-alpha stimulated DDX58 mRNA expression at 80 uM measured after 16 hrs by RT-qPCR analysis relative to control; assay type: cell-based; outline: as §1
[12] = biological target: T1, Dihydroorotate dehydrogenase (quinone), mitochondrial; assay: Inhibition of DHODH in human HEK-293 cells transfected with ISRE-luciferase reporter gene assessed as increase in 150 IU/ml IFN-alpha mediated cellular response at 80 uM in presence of P300/CBP measured after 24 hrs by luciferase reporter gene assay; assay type: cell-based; settings: HEK293; outline: as §2
[13] = biological target: T1, Dihydroorotate dehydrogenase (quinone), mitochondrial; assay: Inhibition of DHODH in human HEK293 cells transfected with ISRE-luciferase reporter gene assessed as increase in 125 IU/ml IFN-alpha stimulated IFIT5 mRNA expression at 80 uM measured after 16 hrs by RT-qPCR analysis relative to control; assay type: cell-based; outline: as §1
[14] = biological target: T1, Dihydroorotate dehydrogenase (quinone), mitochondrial; assay: Inhibition of DHODH in human HEK293 cells transfected with ISRE-luciferase reporter gene assessed as increase in 30 IU/ml IFN-alpha stimulated PML mRNA expression at 80 uM measured after 16 hrs by RT-qPCR analysis relative to control; assay type: cell-based; outline: as §1
[15] = biological target: T1, Dihydroorotate dehydrogenase (quinone), mitochondrial; assay: Inhibition of DHODH in human HEK-293 cells transfected with ISRE-luciferase reporter gene assessed as increase in 150 IU/ml IFN-alpha mediated cellular response at 80 uM in presence of AZD6738 ATR inhibitor measured after 24 hrs by luciferase reporter gene assay; assay type: cell-based; settings: HEK293; outline: as §2
[16] = biological target: T1, Dihydroorotate dehydrogenase (quinone), mitochondrial; assay: Inhibition of DHODH in human HEK-293 cells transfected with ISRE-luciferase reporter gene assessed as increase in IFN-alpha mediated cellular response after 24 hrs by luciferase reporter gene assay; settings: read-out: EC50
[17] = biological target: T1, Dihydroorotate dehydrogenase (quinone), mitochondrial; assay: Inhibition of DHODH in human HEK293 cells transfected with ISRE-luciferase reporter gene assessed as increase in 125 IU/ml IFN-alpha stimulated IFIT2 mRNA expression at 80 uM measured after 16 hrs by RT-qPCR analysis relative to control; assay type: cell-based; outline: as §1
[18] = biological target: T1, Dihydroorotate dehydrogenase (quinone), mitochondrial; assay: Inhibition of DHODH in human HEK293 cells transfected with ISRE-luciferase reporter gene assessed as increase in 60 IU/ml IFN-alpha stimulated PKR mRNA expression at 80 uM measured after 16 hrs by RT-qPCR analysis relative to control; assay type: cell-based
Outline: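 HEK-293 ISRE-Luc cells (DMEM, 10% FCS, 37°C, 5% CO2) were given increasing IFN-α doses together with DMSO or compound at 80 μM, then harvested at 16 h. RNA was extracted from 2×10^5 cells with DNase treatment. Transcripts were run by qPCR for 35 cycles and normalized to RPL13A and to unstimulated controls by 2^-ΔΔCT. Values are fold change versus DMSO; three independent experiments; two-way ANOVA with Bonferroni.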

T1 sequence (Q02127 whole entry): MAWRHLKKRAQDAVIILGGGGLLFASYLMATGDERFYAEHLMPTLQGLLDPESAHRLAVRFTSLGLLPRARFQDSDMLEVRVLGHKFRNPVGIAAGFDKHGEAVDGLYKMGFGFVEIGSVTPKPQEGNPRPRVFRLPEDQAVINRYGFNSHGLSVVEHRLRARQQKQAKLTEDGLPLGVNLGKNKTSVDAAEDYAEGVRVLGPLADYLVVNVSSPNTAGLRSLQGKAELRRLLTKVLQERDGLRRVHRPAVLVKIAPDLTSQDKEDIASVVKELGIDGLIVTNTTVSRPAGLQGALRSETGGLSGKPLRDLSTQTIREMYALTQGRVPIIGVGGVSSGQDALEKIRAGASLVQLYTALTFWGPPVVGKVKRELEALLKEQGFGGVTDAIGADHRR

`O=C1OC2(CCCCC2)c2ccn(C3CC3)c(=O)c21` was tested, and the Activity [1] was “inactive”, the fold change (FC) [2] was 5 and the fold change (FC) [3] was 39. The fold change (FC) [4] was 16, the fold change (FC) [5] was 61 and the fold change (FC) [6] was 226. The Activity [7] was “inactive”, the fold change (FC) [8] was 21 and the inhibition [9] was “Active”. The fold change (FC) [10] was 44, the fold change (FC) [11] was 38 and the Activity [12] was “inactive”. For the same compound, the fold change (FC) [13] was 4, the fold change (FC) [14] was 3 and the Activity [15] was “inactive”. It also gave an EC50 [16] of 44 µM, a fold change (FC) [17] of 112 and a fold change (FC) [18] of 3.
